“And” between values parts separate entries of the source, which are not always exact repeats. Equal entries are not always repeated.
Assay: Phase I dose-escalation safety and tolerability: adverse events, DLTs, MTD
Assay type: in vivo, human
Method in brief: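 Multicentre, open-label, dose-escalation study. A single oral dose on day 1 was followed one week later by continuous twice-daily dosing, starting at 10 mg. The first three cohorts got solution, later cohorts tablets. AEs were graded by CTC v3.0 from consent to 30 days after stopping. DLT: a CTC grade 3 AE, or a laboratory abnormality with clinical signs, within 42 days (extended from 35). MTD: last dose below the non-tolerated dose.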

[1] = 10 mg BID solution (n=5), CTCAE grade 1–2
[2] = 10 mg BID solution (n=5), CTCAE grade ⩾3
[3] = 20 mg BID solution (n=3), CTCAE grade 1–2
[4] = 20 mg BID solution (n=3), CTCAE grade ⩾3
[5] = 40 mg BID solution (n=6), CTCAE grade 1–2
[6] = 40 mg BID solution (n=6), CTCAE grade ⩾3
[7] = 40 mg BID tablet (n=7), CTCAE grade 1–2
[8] = 40 mg BID tablet (n=7), CTCAE grade ⩾3
[9] = 60 mg BID tablet (n=7), CTCAE grade 1–2
[10] = 60 mg BID tablet (n=7), CTCAE grade ⩾3
[11] = 90 mg BID tablet (n=11), CTCAE grade 1–2
[12] = 90 mg BID tablet (n=11), CTCAE grade ⩾3
[13] = 120 mg BID tablet (n=10), CTCAE grade 1–2
[14] = 120 mg BID tablet (n=10), CTCAE grade ⩾3
[15] = CTCAE grade 3, all cohorts, a patient may have experienced more than one DLT
[16] = Total (n=49), Any grade occurring in cycle 1/2

COc1ccc(-c2ccc3c(N4CCOC[C@@H]4C)nc(N4CCOC[C@@H]4C)nc3n2)cc1CO [AZD8055]
Fatigue: patients with AZD8055-related AE, n (%) [1]: 1 (20) % | Hyperglycaemia: patients with AZD8055-related AE, n (%) [1]: 0% | Increased ALT: patients with AZD8055-related AE, n (%) [1]: 1 (20) % | Increased AST: patients with AZD8055-related AE, n (%) [1]: 1 (20) % | Increased GGT: patients with AZD8055-related AE, n (%) [1]: 0% | Nausea: patients with AZD8055-related AE, n (%) [1]: 2 (40) % | Stomatitis: patients with AZD8055-related AE, n (%) [1]: 0% | Fatigue: patients with AZD8055-related AE, n (%) [2]: 0% | Hyperglycaemia: patients with AZD8055-related AE, n (%) [2]: 0% | Increased ALT: patients with AZD8055-related AE, n (%) [2]: 0% | Increased AST: patients with AZD8055-related AE, n (%) [2]: 0% | Increased GGT: patients with AZD8055-related AE, n (%) [2]: 0% | Nausea: patients with AZD8055-related AE, n (%) [2]: 0% | Stomatitis: patients with AZD8055-related AE, n (%) [2]: 0% | Fatigue: patients with AZD8055-related AE, n (%) [3]: 0% | Hyperglycaemia: patients with AZD8055-related AE, n (%) [3]: 0% | Increased ALT: patients with AZD8055-related AE, n (%) [3]: 0% | Increased AST: patients with AZD8055-related AE, n (%) [3]: 0% | Increased GGT: patients with AZD8055-related AE, n (%) [3]: 0% | Nausea: patients with AZD8055-related AE, n (%) [3]: 1 (33) % | Stomatitis: patients with AZD8055-related AE, n (%) [3]: 1 (33) % | Fatigue: patients with AZD8055-related AE, n (%) [4]: 0% | Hyperglycaemia: patients with AZD8055-related AE, n (%) [4]: 0% | Increased ALT: patients with AZD8055-related AE, n (%) [4]: 1 (33) % | Increased AST: patients with AZD8055-related AE, n (%) [4]: 1 (33) % | Increased GGT: patients with AZD8055-related AE, n (%) [4]: 0% | Nausea: patients with AZD8055-related AE, n (%) [4]: 0% | Stomatitis: patients with AZD8055-related AE, n (%) [4]: 0% | Patients with DLT (grade 3 rise in transaminases) (40 mg BID solution): 1 | Fatigue: patients with AZD8055-related AE, n (%) [5]: 2 (33) % | Hyperglycaemia: patients with AZD8055-related AE, n (%) [5]: 0% | Increased ALT: patients with AZD8055-related AE, n (%) [5]: 0% | Increased AST: patients with AZD8055-related AE, n (%) [5]: 0% | Increased GGT: patients with AZD8055-related AE, n (%) [5]: 1 (17) % | Nausea: patients with AZD8055-related AE, n (%) [5]: 0% | Stomatitis: patients with AZD8055-related AE, n (%) [5]: 1 (17) % | Fatigue: patients with AZD8055-related AE, n (%) [6]: 0% | Hyperglycaemia: patients with AZD8055-related AE, n (%) [6]: 0% | Increased ALT: patients with AZD8055-related AE, n (%) [6]: 1 (17) % | Increased AST: patients with AZD8055-related AE, n (%) [6]: 1 (17) % | Increased GGT: patients with AZD8055-related AE, n (%) [6]: 0% | Nausea: patients with AZD8055-related AE, n (%) [6]: 0% | Stomatitis: patients with AZD8055-related AE, n (%) [6]: 0% | Fatigue: patients with AZD8055-related AE, n (%) [7]: 1 (14) % | Hyperglycaemia: patients with AZD8055-related AE, n (%) [7]: 1 (14) % | Increased ALT: patients with AZD8055-related AE, n (%) [7]: 0% | Increased AST: patients with AZD8055-related AE, n (%) [7]: 0% | Increased GGT: patients with AZD8055-related AE, n (%) [7]: 0% | Nausea: patients with AZD8055-related AE, n (%) [7]: 1 (14) % | Stomatitis: patients with AZD8055-related AE, n (%) [7]: 0% | Fatigue: patients with AZD8055-related AE, n (%) [8]: 0% | Hyperglycaemia: patients with AZD8055-related AE, n (%) [8]: 0% | Increased ALT: patients with AZD8055-related AE, n (%) [8]: 1 (14) % | Increased AST: patients with AZD8055-related AE, n (%) [8]: 0% | Increased GGT: patients with AZD8055-related AE, n (%) [8]: 0% | Nausea: patients with AZD8055-related AE, n (%) [8]: 0% | Stomatitis: patients with AZD8055-related AE, n (%) [8]: 0% | Fatigue: patients with AZD8055-related AE, n (%) [9]: 1 (14) % | Hyperglycaemia: patients with AZD8055-related AE, n (%) [9]: 0% | Increased ALT: patients with AZD8055-related AE, n (%) [9]: 1 (14) % | Increased AST: patients with AZD8055-related AE, n (%) [9]: 1 (14) % | Increased GGT: patients with AZD8055-related AE, n (%) [9]: 1 (14) % | Nausea: patients with AZD8055-related AE, n (%) [9]: 0% | Stomatitis: patients with AZD8055-related AE, n (%) [9]: 0% | Fatigue: patients with AZD8055-related AE, n (%) [10]: 0% | Hyperglycaemia: patients with AZD8055-related AE, n (%) [10]: 0% | Increased ALT: patients with AZD8055-related AE, n (%) [10]: 0% | Increased AST: patients with AZD8055-related AE, n (%) [10]: 1 (14) % | Increased GGT: patients with AZD8055-related AE, n (%) [10]: 1 (14) % | Nausea: patients with AZD8055-related AE, n (%) [10]: 0% | Stomatitis: patients with AZD8055-related AE, n (%) [10]: 0% | Patients with DLT (grade 3 rise in transaminases) (90 mg BID tablet): 1 and 1/9 | Fatigue: patients with AZD8055-related AE, n (%) [11]: 1 (9) % | Hyperglycaemia: patients with AZD8055-related AE, n (%) [11]: 3 (27) % | Increased ALT: patients with AZD8055-related AE, n (%) [11]: 2 (18) % | Increased AST: patients with AZD8055-related AE, n (%) [11]: 1 (9) % | Increased GGT: patients with AZD8055-related AE, n (%) [11]: 0% | Nausea: patients with AZD8055-related AE, n (%) [11]: 2 (18) % | Stomatitis: patients with AZD8055-related AE, n (%) [11]: 2 (18) % | Fatigue: patients with AZD8055-related AE, n (%) [12]: 0% | Hyperglycaemia: patients with AZD8055-related AE, n (%) [12]: 0% | Increased ALT: patients with AZD8055-related AE, n (%) [12]: 1 (9) % | Increased AST: patients with AZD8055-related AE, n (%) [12]: 2 (18) % | Increased GGT: patients with AZD8055-related AE, n (%) [12]: 1 (9) % | Nausea: patients with AZD8055-related AE, n (%) [12]: 0% | Stomatitis: patients with AZD8055-related AE, n (%) [12]: 0% | Patients with DLT (grade 3 rise in transaminases) (120 mg BID cohort, patients evaluable for DLT): 3 and 3/9 | Fatigue: patients with AZD8055-related AE, n (%) [13]: 2 (20) % | Hyperglycaemia: patients with AZD8055-related AE, n (%) [13]: 2 (20) % | Increased ALT: patients with AZD8055-related AE, n (%) [13]: 1 (10) % | Increased AST: patients with AZD8055-related AE, n (%) [13]: 1 (10) % | Increased GGT: patients with AZD8055-related AE, n (%) [13]: 1 (10) % | Nausea: patients with AZD8055-related AE, n (%) [13]: 1 (10) % | Stomatitis: patients with AZD8055-related AE, n (%) [13]: 2 (20) % | Fatigue: patients with AZD8055-related AE, n (%) [14]: 0% | Hyperglycaemia: patients with AZD8055-related AE, n (%) [14]: 0% | Increased ALT: patients with AZD8055-related AE, n (%) [14]: 2 (20) % | Increased AST: patients with AZD8055-related AE, n (%) [14]: 2 (20) % | Increased GGT: patients with AZD8055-related AE, n (%) [14]: 0% | Nausea: patients with AZD8055-related AE, n (%) [14]: 0% | Stomatitis: patients with AZD8055-related AE, n (%) [14]: 0% | Non-tolerated dose (BID, DLTs in 3/9 evaluable patients): 120 mg | DLTs: Increased ALT, Total (%) [15]: 3 (6) % | DLTs: Increased AST, Total (%) [15]: 3 (6) % | Fatigue: patients with AZD8055-related AE, n (%) [16]: 8 (16) % | Hyperglycaemia: patients with AZD8055-related AE, n (%) [16]: 6 (12) % | Increased ALT: patients with AZD8055-related AE, n (%) [16]: 11 (22) % | Increased AST: patients with AZD8055-related AE, n (%) [16]: 11 (22) % | Increased GGT: patients with AZD8055-related AE, n (%) [16]: 5 (10) % | Nausea: patients with AZD8055-related AE, n (%) [16]: 7 (14) % | Stomatitis: patients with AZD8055-related AE, n (%) [16]: 6 (12) % | Fatigue: patients with AZD8055-related AE, n (%) (Total (n=49), CTCAE grade 1–2): 8 (16) % | Hyperglycaemia: patients with AZD8055-related AE, n (%) (Total (n=49), CTCAE grade 1–2): 6 (12) % | Increased ALT: patients with AZD8055-related AE, n (%) (Total (n=49), CTCAE grade 1–2): 5 (10) % | Increased AST: patients with AZD8055-related AE, n (%) (Total (n=49), CTCAE grade 1–2): 4 (8) % | Increased GGT: patients with AZD8055-related AE, n (%) (Total (n=49), CTCAE grade 1–2): 3 (6) % | Nausea: patients with AZD8055-related AE, n (%) (Total (n=49), CTCAE grade 1–2): 7 (14) % | Stomatitis: patients with AZD8055-related AE, n (%) (Total (n=49), CTCAE grade 1–2): 6 (12) % | Fatigue: patients with AZD8055-related AE, n (%) (Total (n=49), CTCAE grade ⩾3): 0% | Hyperglycaemia: patients with AZD8055-related AE, n (%) (Total (n=49), CTCAE grade ⩾3): 0% | Increased ALT: patients with AZD8055-related AE, n (%) (Total (n=49), CTCAE grade ⩾3): 6 (12) % | Increased AST: patients with AZD8055-related AE, n (%) (Total (n=49), CTCAE grade ⩾3): 7 (14) % | Increased GGT: patients with AZD8055-related AE, n (%) (Total (n=49), CTCAE grade ⩾3): 2 (4) % | Nausea: patients with AZD8055-related AE, n (%) (Total (n=49), CTCAE grade ⩾3): 0% | Stomatitis: patients with AZD8055-related AE, n (%) (Total (n=49), CTCAE grade ⩾3): 0% | Fatigue, AE assessed to be related to AZD8055, frequency (all patients (n=49)): 16% | Maximum tolerated dose (MTD) (oral, patients with advanced solid tumours or lymphomas): 90 mg BID | Patients requiring dose reductions as a result of increased transaminases, assessed to be AZD8055-related (three patients, one each in the 60, 90 and 120 mg BID tablet groups): 6% | Patients with a dose interruption (within cycles 1 and 2, 11 patients, 7 because of an AE): 22%
